In ChEMBL document CHEMBL1140415, “Synthesis, anti-HIV activity, and metabolic stability of new alkenyldiarylmethane HIV-1 non-nucleoside reverse transcriptase inhibitors” (J Med Chem, 2005):

How the values were obtained:
CEM-SS = experiment: Cytotoxic concentration against mock infected in CEM-SS cells; format: functional; conditions: Homo sapiens
Method in brief: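 Mock-infected CEM-SS cells, tested alongside the HIV-1 RF cytoprotection (MTS) assay. Data come from triplicate tests.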

[1] = target: Human immunodeficiency virus type 1 reverse transcriptase (Human immunodeficiency virus 1, UniProt Q72547); experiment: Inhibition of recombinant HIV-1 reverse transcriptase activity
[2] = system: Human immunodeficiency virus 1; experiment: In vitro anti-HIV activity against HIV-1RF infected in CEM-SS cells using MTS cytoprotection assay; format: functional, organism-based; conditions: Human immunodeficiency virus 1, CEM-SS
MT4 = experiment: Cytotoxic concentration against mock infected in MT-4 cells; format: functional; conditions: Homo sapiens
Method in brief: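 Uninfected (mock-infected) MT-4 cells, run alongside the MTT antiviral assay. Triplicate tests.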

[3] = In vitro hydrolytic stability in rat plasma, expressed as t1/2; format: ADME, cell-free
Method in brief: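 1,1-Diphenylethylene (2.1–5.1 mg) or benzophenone (2.1 mg) served as internal standard. Hydrolysis of the methyl ester was followed, and t1/2 is given in min ± SD from triplicate tests.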

[4] = system: Human immunodeficiency virus 1; experiment: In vitro anti-HIV activity against HIV-1 IIIB infected in MT-4 cells using MTT assay; format: functional, organism-based; conditions: Human immunodeficiency virus 1, MT4
Method in brief: (§1)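 MT-4 cells infected with HIV-1 strain IIIB or HIV-2 strain ROD. Protection from viral cytopathicity was read by MTT. Triplicate tests.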

[5] = system: Human immunodeficiency virus 2; experiment: In vitro anti-HIV activity against HIV-2ROD infected in MT-4 cells using MTT assay; format: functional, organism-based; conditions: Human immunodeficiency virus 2, MT4; method in brief: as §1
[6] = In vitro hydrolytic stability in rat plasma, expressed as t1/2; Not hydrolyzed; format: ADME, cell-free
Method in brief: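 Compounds (4.3–9.3 mg) were incubated in rat plasma in vitro. 1,1-Diphenylethylene (2.1–5.1 mg) or benzophenone (2.1 mg) served as internal standard. Hydrolysis of the methyl ester was followed, and t1/2 is given in min ± SD from triplicate tests.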

| SMILES | IC50 [1] | half-life [3] | T1/2 [6] | CC50 (CEM-SS) | EC50 [2] | CC50 (MT4) | EC50 [4] | EC50 [5] |
| --- | --- | --- | --- | --- | --- | --- | --- | --- |
| COC(=O)c1cc(C(=CCCN2CCOC2=O)c2cc(Br)c(OC)c(C(=O)OC)c2)cc(Br)c1OC |  |  |  |  | 0.02 µM |  |  |  |
| COC(=O)CCC/C=C(/c1cc(Cl)c(OC)c(C(=O)OC)c1)c1cc(Cl)ccc1OC | > 100 µM | 46.2 s |  | 9.3 µM | > 100 µM | 5.41 µM | > 5.41 µM | > 5.41 µM |
| COC(=O)CCC/C=C(/c1cc(F)cc(C(F)(F)F)c1)c1cc(C)c(OC)c(C(=O)OC)c1 | 55.3 µM | 261 s |  | 12 µM | 7.3 µM | 113 µM | 2.54 µM | 10.6 µM |
| COC(=O)CCC/C=C(\c1cc(C)c(OC)c(C(=O)OC)c1)c1cc(Cl)ccc1OC | > 100 µM | 28.2 s |  | 8.3 µM | > 100 µM | 18.8 µM | > 18.8 µM | > 14.5 µM |
| COc1ccc(/C(=C\CCN2CCOC2=O)c2cc(F)cc(C(F)(F)F)c2)cc1OC | 97.8 µM |  | Not hydrolyzed | 14.5 µM | > 100 µM | 18.5 µM | > 18.5 µM | > 13.4 µM |
| COc1ccc(/C(=C\CCN2CCOC2=O)c2cc(F)ccc2C(F)(F)F)cc1OC | > 100 µM |  | Not hydrolyzed | 26.7 µM | > 100 µM |  |  |  |
| COC(=O)CCC/C=C(/c1cc(C)c2on(C)c(=O)c2c1)c1cc(Cl)ccc1OC | 8.2 µM | 28.8 s |  | 13 µM | > 100 µM | > 28.8 µM | > 28.8 µM | > 28.8 µM |
| COC(=O)CCC/C=C(\c1cccc(C#N)c1)c1cc(C)c(OC)c(C(=O)OC)c1 | 0.84 µM | 42.6 s |  | 23.3 µM | > 100 µM | 153 µM | 12.8 µM | > 169 µM |
| COC(=O)CCC/C=C(\c1cccc(C#N)c1)c1cc(C)c2onc(OC)c2c1 | 5.7 µM | 87.6 s |  | 0.8 µM | > 100 µM | 4.69 µM | > 2.05 µM | > 5.63 µM |
| COC(=O)c1cc(/C(=C\CCN2CCOC2=O)c2ccc(OC)c(OC)c2)cc(C)c1OC | 1 µM | 346 s |  | 0.49 µM | > 100 µM | 1.05 µM | > 1.05 µM | > 1.05 µM |
| COC(=O)c1cc(C(=CCCN2CCOC2=O)c2ccc(OC)c(OC)c2)cc(C)c1OC | > 100 µM | 47.4 s |  | 4.79 µM | > 100 µM | 82.5 µM | > 33.8 µM | > 35.4 µM |
| COC(=O)CCC/C=C(\c1cc(F)cc(C(F)(F)F)c1)c1cc(C)c2onc(OC)c2c1 | 0.9 µM |  |  |  |  |  |  |  |
| COC(=O)CCC/C=C(\c1cc(F)cc(C(F)(F)F)c1)c1cc(C)c(OC)c(C(=O)OC)c1 | > 100 µM |  |  | > 5 µM | > 5 µM | 5.7 µM | > 5.51 µM | > 5.89 µM |

The next lines start with results.

| IC50 [1] | half-life [3] | T1/2 [6] | SMILES | CC50 (CEM-SS) | EC50 [2] | CC50 (MT4) | EC50 [4] | EC50 [5] |
| --- | --- | --- | --- | --- | --- | --- | --- | --- |
| 0.074 µM |  |  | COC(=O)CCC/C=C(/c1ccc(OC)c(OC)c1)c1cc(C)c(OC)c(C(=O)OC)c1 | 1.14 µM | 0.21 µM |  |  |  |
| > 100 µM | 58.8 s |  | COC(=O)CCC/C=C(/c1cc(C)c(OC)c(C(=O)OC)c1)c1cc(Cl)ccc1OC | 15.5 µM | > 100 µM | 13.8 µM | > 13.8 µM | > 13.8 µM |
| 7.58 µM | 25.2 s |  | COC(=O)CCC/C=C(\c1cccc(C#N)c1)c1cc(Cl)ccc1OC | 16.3 µM | 7 µM | ≥ 45.2 µM | 9.11 µM | > 67.6 µM |
| > 100 µM |  |  | COC(=O)CCC/C=C(\c1cc(F)cc(C(F)(F)F)c1)c1cc(Cl)c(OC)c(C(=O)OC)c1 | 16.1 µM | > 100 µM |  |  |  |
| > 100 µM | 52.2 s |  | COC(=O)CCC/C=C(\c1cc(F)cc(C(F)(F)F)c1)c1cc(C)c2on(C)c(=O)c2c1 | 16.8 µM | > 100 µM | 39.8 µM | > 35.7 µM | > 43.2 µM |
| 15.7 µM | 563 s |  | COC(=O)c1cc(/C(=C\CCN2CCOC2=O)c2cc(F)cc(C(F)(F)F)c2)cc(C)c1OC | 15 µM | 8.3 µM | 24.7 µM | 9.6 µM | > 22.6 µM |
| 0.75 µM | 26.4 s |  | COC(=O)CCC/C=C(\c1cccc(C#N)c1)c1cc(Cl)c(OC)c(C(=O)OC)c1 | 20.2 µM | 7.1 µM | 213 µM | 8.55 µM |  |
